NPY Y1 blocker = antagonists of human neuropeptide Y receptor Y1; P25929; HEK293-CNG Y1 cells, membrane potential fluorescence; NPY at EC95, then isoproterenol; inhibition, % at 3.6 µM; 200,000 compounds, 1% hits; AID 1040;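 active = inhibition above the campaign mean inhibition of all tested compounds plus 3 SD, cut at about 20% in these data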;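 note: 0% = DMSO wells given NPY plus isoproterenol and 100% = isoproterenol alone without NPY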
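material = HEK293 cells with Y1 receptor plus CNG channel | also added = NPY 25 nM then isoproterenol 1 µM plus Ro 20-1724 25 µM | schedule = dye 3 h, compound 60 min room temperature, stimulation 45 min | measured by = membrane potential fluorescence | benchmarks = high control isoproterenol alone, low control NPY with isoproterenol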
NPY2 pot ag = potentiates or activates human NPY-Y2 receptor; P49146; AID 1359; 220,000 compounds, 0.45% hits; cells expressing NPY-Y2, potentiator/agonist read-out; activation, % at 3.6 µM; in the data active = activation above about 27%;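 note: cells stimulated with NPY near EC25 plus isoproterenol at EC100; 0% = vehicle plus submaximal agonist and 100% = vehicle plus saturating agonist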
PGE2 EP2 inh = inhibitors of human EP2 prostaglandin E2 receptor; inhibition, % at 25 µM; 260,000 compounds, 0.52% hits; C6 glioma cells expressing human EP2, cAMP TR-FRET; cells stimulated with saturating PGE2;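 active = percent inhibition above 40 after rounding to a whole number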;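 note: rat C6 glioma host cells with rolipram phosphodiesterase inhibitor present; the protocol text gives 20 µM as final concentration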
Target sequence (P43116 whole entry, looked up): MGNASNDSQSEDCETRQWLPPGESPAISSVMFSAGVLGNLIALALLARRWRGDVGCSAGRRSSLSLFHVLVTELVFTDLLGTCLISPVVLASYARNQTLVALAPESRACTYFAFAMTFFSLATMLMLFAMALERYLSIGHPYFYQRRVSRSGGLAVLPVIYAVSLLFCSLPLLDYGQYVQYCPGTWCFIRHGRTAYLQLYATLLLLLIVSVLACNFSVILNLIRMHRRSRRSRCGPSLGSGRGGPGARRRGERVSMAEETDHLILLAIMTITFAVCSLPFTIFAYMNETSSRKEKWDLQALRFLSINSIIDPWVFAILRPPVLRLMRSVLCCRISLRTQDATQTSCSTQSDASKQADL
NPY Y2 blocker = NPY-Y2 (human) receptor antagonism | inhibition, % at 2.7 µM | P49146 | NPY-Y2 expressing cells, antagonist mode | 140,000 compounds, 0.99% hits | AID 793; in the data active = inhibition above about 17%;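 note: 0% = vehicle with agonist challenge and 100% = reference antagonist with challenge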
EP2 mod = modulates human prostaglandin E2 receptor EP2 signaling; P43116; EP2-expressing cells, cAMP HTRF FRET, PGE2 co-stimulation; induction, % at 25 µM; 260,000 compounds, 0.83% hits;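 active = compounds whose cAMP rise, as percent of the full-agonist control response, exceeds 60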;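 note: rat C6 glioma line stably carrying human EP2 under a CMV promoter; the protocol text gives 20 µM as final concentration; 100% = response of wells given 1 µM PGE2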
NPY-Y1 PAM-ag = potentiators or agonists of human neuropeptide Y receptor Y1 | P25929 | NPY-Y1 expressing cells, potentiator/agonist activation | activation, % at 3.6 µM | 220,000 compounds, 0.37% hits | AID 1304; in the data active = activation above about 33%, passing the limit was not always enough;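 note: cells stimulated with NPY at EC10 then isoproterenol at EC100; 0% = low agonist plus stimulus and 100% = saturating agonist plus stimulus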
NPY-Y2 pot conf = confirmation of human NPY-Y2 receptor potentiators or agonists. shares compounds with NPY2 pot ag. cell-based NPY-Y2 potentiator/agonist assay. activation, % at 3.6 µM. 450 compounds, 20% hits; in the data active = activation above about 33%
NPY-Y1 counter = counter-screen for NPY-Y2 potentiators or agonists: NPY-Y1 potentiators or agonists; activation, % at 3.6 µM; Y1 HEK293-CNG cells, membrane potential fluorescence; AID 1651; 450 compounds, 20% hits; shares compounds with NPY2 pot ag; in the data active = activation above about 45%;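 note: cells stimulated with submaximal NPY then isoproterenol with phosphodiesterase inhibitor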
NPY-Y1 agonist 2 = human NPY-Y1 agonism as NPY-Y2 potentiator counter-screen. shares compounds with NPY2 pot ag. HEK293 Y1-CNGC, membrane potential fluorescence. activation, % at 3.6 µM. 450 compounds, 37% hits. AID 1702;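 active = activation above the mean of DMSO-only control wells plus 3 SD, cut at about 18% in these data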;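 note: cells stimulated with 1 µM isoproterenol plus the PDE inhibitor Ro 20-1724; 0% = isoproterenol with DMSO and no NPY and 100% = 40 nM NPY; Y1 agonists lower the membrane potential dye signal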
CNGC inhibitor = counter-screen for NPY-Y2 potentiators: inhibitors of CNG channel activity. shares compounds with NPY2 pot ag. HEK293-CNG parental, isoproterenol cAMP, membrane potential fluorescence. inhibition, % at 3.6 µM. 450 compounds, 32% hits;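 active = inhibition above the control-well mean plus 3 SD of those wells, cut at about 22% in these data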;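 note: 0% = DMSO with isoproterenol and 100% = DMSO without isoproterenol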
Y2 agonist ctr = activates human NPY-Y2 receptor in potentiator counter-screen | shares compounds with NPY2 pot ag | HEK293 Y2/CNGC cells, membrane potential fluorescence, agonist mode | activation, % at 3.6 µM | 450 compounds, 56% hits | AID 1710;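 active = activation above the mean of solvent-only control wells plus 3 SD, cut at about 10% in these data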;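 note: cells stimulated by isoproterenol with no NPY added so direct agonism is tested; 0% = DMSO with isoproterenol alone and 100% = NPY at EC100 plus isoproterenol; agonism lowers probe fluorescence through less cAMP and CNG channel opening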
* hit, by the source's call; / = no result given. Only some compounds are listed: those with a hit (about 2.8% of all), similar ones and a draw of the others.

SMILES	NPY Y1 blocker	NPY2 pot ag	PGE2 EP2 inh	NPY Y2 blocker	EP2 mod	NPY-Y1 PAM-ag	NPY-Y2 pot conf	NPY-Y1 counter	NPY-Y1 agonist 2	CNGC inhibitor	Y2 agonist ctr
N#Cc1c(-c2ccccc2Cl)cc(-c2ccccc2)[nH]c1=S	13	4	6	/	15	1	/	/	/	/	/
COc1ccc(CCn2cnc3c(-c4ccc(F)cc4)nsc3c2=O)cc1OC	/	/	/	/	-51	/	/	/	/	/	/
Cc1nn(Cc2ccc(F)cc2)c(C)c1NC(=O)c1cnn2c1NC(c1ccccc1)CC2C(F)(F)F (configuration not stated)	-8	34*	7	-3	-22	36	21	28	19*	22*	27*
CCc1ccccc1NC(=S)/N=C(\N)Nc1nc(C)c2cc(C)ccc2n1	10	-13	9	5	-6	3	/	/	/	/	/
N=C1C(c2nc3ccccc3s2)=C(O)CN1NC(=O)c1ccccc1[N+](=O)[O-]	-1	11	2	/	-14	5	/	/	/	/	/
COC(=O)COc1ccc(C2C(C#N)=C(N)OC3=C2C(=O)CC(C)(C)C3)cc1 (configuration not stated)	/	/	17	/	-5	/	/	/	/	/	/
Cc1cc(C)n(-c2ccc(C(=O)Nc3ccc(S(=O)(=O)NCc4ccco4)cc3)cc2)n1	-2	38*	18	1	-21	6	-2	-41	-26	-6	-9
CCc1ccc(N(CC(=O)Nc2nc3ccc(C)cc3s2)S(=O)(=O)c2c(C)noc2C)cc1	1	31*	13	2	43	26	28	30	45*	33*	49*
COc1ccc(CN(Cc2ccc(N3CCCC3=O)cc2)CC2CCCO2)c(OC)c1 (configuration not stated)	/	/	9	/	6	/	/	/	/	/	/
CC1=CC(=O)C(C(C)C)=C/C1=N/OS(=O)(=O)c1ccccc1	/	63*	13	/	-20	35	26	9	2	11	22*
COc1nc2cc(C)ccc2cc1CN(CCN(C)C)Cc1ccccn1	/	/	7	/	-41	/	/	/	/	/	/
Cc1ccc(-c2nnn(CC(=O)N3CCc4ccccc43)n2)c(-n2cnnn2)c1	/	/	6	/	-62	/	/	/	/	/	/
COCCCNC(=O)c1cc2c(n(-c3ccc(Cl)cc3)c1=O)CCCC2=O	/	/	15	/	-8	/	/	/	/	/	/
COc1ccc(NS(=O)(=O)c2cc([N+](=O)[O-])ccc2N/N=C\c2c(C)[nH]c3ccccc23)cc1	1	-4	13	1	-37	13	/	/	/	/	/
CCCOP(=O)(OCCC)C(Nc1ccc(C(C)C)cc1)c1ccc([N+](=O)[O-])cc1 (configuration not stated)	9	35*	/	13	16	28	12	24	16	6	8
O=C(c1ccco1)N1CCC(n2nc(-c3ccco3)ccc2=O)CC1	/	/	/	/	-11	/	/	/	/	/	/
CCc1nccn1CCC(=O)N1CCCC(n2nc(-c3cccs3)ccc2=O)C1 (configuration not stated)	/	/	/	/	-12	/	/	/	/	/	/
Cc1ncccc1C(=O)N1CCCC(C(=O)c2ccc3c4c(cccc24)CC3)C1 (configuration not stated)	0	72*	7	/	-38	-9	1	2	-7	7	8
CCOC(=O)c1nc(Nc2ccc(Nc3ccccc3)cc2)c2ccccc2n1	-8	33*	12	/	-13	13	35*	37	10	19	33*
N#Cc1c(Cl)nsc1NN	1	31*	-3	/	5	22	17	27	27*	15	30*
O=C(c1cccs1)N1CCCC(n2nc(-c3cccs3)ccc2=O)C1 (configuration not stated)	/	/	/	/	-22	/	/	/	/	/	/
Cc1nn(C)c(C)c1CNC(=O)c1nn2c(c1Cl)NC(c1cccs1)CC2C(F)(F)F (configuration not stated)	-7	29*	4	16	0	1	6	0	11	2	-3
CCOc1ccc2[nH]c(=O)c(CN(CCO)C(=S)Nc3ccccc3)cc2c1	/	/	13	/	-50	/	/	/	/	/	/
CSc1ncccc1C(=O)Nc1ccc2nc(C)sc2c1	/	105*	8	/	15	20	-5	0	-2	1	-5
COc1cccc(C(=O)Nc2ccccc2F)c1	4	30*	2	/	-10	16	-3	-5	5	3	-4
O=[N+]([O-])c1cc(Cl)cc(/C=N/Nc2nc3ccccc3s2)c1O	-2	28*	13	/	-37	24	60*	68*	69*	63*	66*
CC(C)(O)C(=O)NN(C(=O)c1ccccc1)c1ccc2ccccc2c1	5	-3	11	-1	17	14	/	/	/	/	/
Cc1ccc(Nc2nc(N/N=C/c3c[nH]c4ccccc34)nc(N3CCOCC3)n2)cc1	-6	27*	4	-3	1	31	41*	59*	33*	42*	44*

Screening results as filed in PubChem BioAssay.
